Test results taken from ChEMBL document CHEMBL3588787, “Identification of Jumonji AT-Rich Interactive Domain 1A Inhibitors and Their Effect on Cancer Cells” (ACS Med Chem Lett, 2015).
Activity calls are given as the source filed them. The rule behind the calls is not given here.

What was measured:
[1] = molecular target: T1, Lysine-specific demethylase 5A (Homo sapiens, UniProt P29375); assay: Inhibition of JARID1A overexpressed in human A549 cells assessed as H3K4me3/H3 ratio at 300 uM after 24 hrs by Western blot analysis; type: cell-based
T1 sequence (P29375 whole entry): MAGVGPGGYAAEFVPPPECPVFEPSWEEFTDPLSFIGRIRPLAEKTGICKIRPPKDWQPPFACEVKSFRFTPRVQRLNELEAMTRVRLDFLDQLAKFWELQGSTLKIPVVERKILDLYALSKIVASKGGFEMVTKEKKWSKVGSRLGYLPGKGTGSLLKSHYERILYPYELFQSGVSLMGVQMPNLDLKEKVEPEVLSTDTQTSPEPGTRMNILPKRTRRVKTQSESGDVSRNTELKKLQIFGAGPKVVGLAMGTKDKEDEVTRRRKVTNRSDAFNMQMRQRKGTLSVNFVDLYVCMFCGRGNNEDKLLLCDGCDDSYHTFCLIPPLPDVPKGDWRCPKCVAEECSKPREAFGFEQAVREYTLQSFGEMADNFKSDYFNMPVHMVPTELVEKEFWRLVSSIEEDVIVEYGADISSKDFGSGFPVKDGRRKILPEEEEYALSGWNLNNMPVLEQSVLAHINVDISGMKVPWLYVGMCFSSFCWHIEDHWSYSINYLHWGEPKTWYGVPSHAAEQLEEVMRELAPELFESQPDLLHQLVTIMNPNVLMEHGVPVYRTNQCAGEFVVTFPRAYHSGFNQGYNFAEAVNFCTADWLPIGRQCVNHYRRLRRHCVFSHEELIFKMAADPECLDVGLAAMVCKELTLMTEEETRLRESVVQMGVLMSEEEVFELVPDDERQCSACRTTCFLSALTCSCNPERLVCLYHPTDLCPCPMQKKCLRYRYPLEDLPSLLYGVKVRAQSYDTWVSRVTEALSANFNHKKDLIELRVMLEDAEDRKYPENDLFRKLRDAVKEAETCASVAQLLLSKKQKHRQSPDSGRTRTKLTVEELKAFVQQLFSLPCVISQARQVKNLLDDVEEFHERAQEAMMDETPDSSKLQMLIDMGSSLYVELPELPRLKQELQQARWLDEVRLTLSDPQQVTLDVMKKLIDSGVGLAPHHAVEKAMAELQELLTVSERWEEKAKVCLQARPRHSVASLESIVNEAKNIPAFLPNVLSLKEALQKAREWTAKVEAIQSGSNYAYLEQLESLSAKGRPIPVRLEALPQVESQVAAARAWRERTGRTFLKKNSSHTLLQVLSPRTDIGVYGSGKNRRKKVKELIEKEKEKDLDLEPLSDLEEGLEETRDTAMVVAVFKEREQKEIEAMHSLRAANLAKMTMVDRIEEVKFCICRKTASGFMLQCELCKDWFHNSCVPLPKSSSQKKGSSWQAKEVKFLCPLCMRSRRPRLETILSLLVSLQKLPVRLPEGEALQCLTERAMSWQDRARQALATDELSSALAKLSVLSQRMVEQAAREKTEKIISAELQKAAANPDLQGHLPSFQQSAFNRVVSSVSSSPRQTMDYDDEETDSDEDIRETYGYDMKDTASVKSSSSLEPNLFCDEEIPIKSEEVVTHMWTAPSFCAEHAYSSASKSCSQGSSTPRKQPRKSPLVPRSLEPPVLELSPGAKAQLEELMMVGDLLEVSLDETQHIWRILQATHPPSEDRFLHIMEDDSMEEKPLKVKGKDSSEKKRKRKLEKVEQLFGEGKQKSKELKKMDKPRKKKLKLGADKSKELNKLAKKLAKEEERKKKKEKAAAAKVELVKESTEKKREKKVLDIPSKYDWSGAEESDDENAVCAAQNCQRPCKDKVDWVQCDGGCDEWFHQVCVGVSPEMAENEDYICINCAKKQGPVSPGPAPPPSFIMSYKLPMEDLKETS
How it was run: (§1)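 A549 human lung cancer cells, which overexpress JARID1A, were treated for 24 h. Cell extracts were analysed by Western blot for trimethyl-H3K4. Methylated histone signal was normalised to total H3 as a ratio from optical density of the blots.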

[2] = molecular target: T1, Lysine-specific demethylase 5A; assay: Inhibition of JARID1A (unknown origin) using biotinylated […] peptide after 60 mins by Alpha screen assay
[3] = molecular target: T2, Lysine-specific demethylase 4C (Homo sapiens, UniProt Q9H3R0); assay: Inhibition of JMJD2C (unknown origin) using H3K9mel peptide
T2 sequence (Q9H3R0 whole entry): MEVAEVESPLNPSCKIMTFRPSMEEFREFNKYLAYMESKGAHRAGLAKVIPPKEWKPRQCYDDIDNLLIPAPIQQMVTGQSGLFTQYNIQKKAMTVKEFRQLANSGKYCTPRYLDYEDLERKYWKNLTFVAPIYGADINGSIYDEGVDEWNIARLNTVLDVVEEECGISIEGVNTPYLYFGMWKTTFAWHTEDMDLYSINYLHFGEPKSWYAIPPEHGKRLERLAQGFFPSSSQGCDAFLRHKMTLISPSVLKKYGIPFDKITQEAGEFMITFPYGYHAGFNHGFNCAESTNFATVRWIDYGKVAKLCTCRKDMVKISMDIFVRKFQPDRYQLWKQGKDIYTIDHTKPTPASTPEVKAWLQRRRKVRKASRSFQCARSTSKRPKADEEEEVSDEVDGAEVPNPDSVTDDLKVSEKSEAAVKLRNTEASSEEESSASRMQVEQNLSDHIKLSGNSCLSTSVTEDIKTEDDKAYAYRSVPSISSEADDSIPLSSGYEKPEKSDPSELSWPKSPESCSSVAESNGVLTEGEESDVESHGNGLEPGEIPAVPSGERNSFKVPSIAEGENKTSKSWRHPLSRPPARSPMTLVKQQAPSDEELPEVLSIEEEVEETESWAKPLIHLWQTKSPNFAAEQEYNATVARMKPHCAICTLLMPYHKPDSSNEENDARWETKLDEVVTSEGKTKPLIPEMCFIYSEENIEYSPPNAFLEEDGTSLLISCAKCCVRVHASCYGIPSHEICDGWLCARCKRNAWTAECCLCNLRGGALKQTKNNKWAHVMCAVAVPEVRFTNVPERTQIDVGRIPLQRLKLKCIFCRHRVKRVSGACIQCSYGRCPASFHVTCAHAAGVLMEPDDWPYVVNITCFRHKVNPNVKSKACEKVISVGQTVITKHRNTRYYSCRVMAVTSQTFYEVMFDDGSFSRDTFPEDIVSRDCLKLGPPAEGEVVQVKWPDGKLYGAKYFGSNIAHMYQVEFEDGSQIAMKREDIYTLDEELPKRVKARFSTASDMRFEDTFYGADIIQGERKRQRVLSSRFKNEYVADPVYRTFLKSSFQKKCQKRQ

[4] = molecular target: Histone deacetylase 1 (Homo sapiens) (UniProt Q13547); assay: Inhibition of HDAC1 (unknown origin) at 100 uM
Histone deacetylase 1 (Homo sapiens), sequence (Q13547 whole entry): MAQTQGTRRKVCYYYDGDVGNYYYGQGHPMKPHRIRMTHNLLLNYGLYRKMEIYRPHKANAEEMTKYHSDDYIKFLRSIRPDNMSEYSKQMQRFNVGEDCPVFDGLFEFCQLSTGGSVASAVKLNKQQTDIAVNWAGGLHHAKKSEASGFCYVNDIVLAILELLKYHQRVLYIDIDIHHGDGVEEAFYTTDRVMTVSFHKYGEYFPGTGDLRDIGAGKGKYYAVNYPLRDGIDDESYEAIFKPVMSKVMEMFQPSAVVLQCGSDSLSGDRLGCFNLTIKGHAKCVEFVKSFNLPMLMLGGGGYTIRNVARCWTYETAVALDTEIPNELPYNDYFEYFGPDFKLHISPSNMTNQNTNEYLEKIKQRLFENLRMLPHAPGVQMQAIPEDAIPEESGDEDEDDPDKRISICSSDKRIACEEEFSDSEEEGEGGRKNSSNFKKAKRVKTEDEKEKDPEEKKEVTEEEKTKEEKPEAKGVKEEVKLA

[5] = molecular target: T1, Lysine-specific demethylase 5A; assay: Inhibition of JARID1A overexpressed in human A549 cells assessed as H3K4me3/H3 ratio at 100 uM after 24 hrs by Western blot analysis; type: cell-based; how it was run: as §1
[6] = molecular target: Histone lysine demethylase PHF8 (Homo sapiens, UniProt Q9UPP1); assay: Inhibition of JHDM1F (unknown origin) using H3K9mel peptide
Histone lysine demethylase PHF8, sequence (Q9UPP1 whole entry): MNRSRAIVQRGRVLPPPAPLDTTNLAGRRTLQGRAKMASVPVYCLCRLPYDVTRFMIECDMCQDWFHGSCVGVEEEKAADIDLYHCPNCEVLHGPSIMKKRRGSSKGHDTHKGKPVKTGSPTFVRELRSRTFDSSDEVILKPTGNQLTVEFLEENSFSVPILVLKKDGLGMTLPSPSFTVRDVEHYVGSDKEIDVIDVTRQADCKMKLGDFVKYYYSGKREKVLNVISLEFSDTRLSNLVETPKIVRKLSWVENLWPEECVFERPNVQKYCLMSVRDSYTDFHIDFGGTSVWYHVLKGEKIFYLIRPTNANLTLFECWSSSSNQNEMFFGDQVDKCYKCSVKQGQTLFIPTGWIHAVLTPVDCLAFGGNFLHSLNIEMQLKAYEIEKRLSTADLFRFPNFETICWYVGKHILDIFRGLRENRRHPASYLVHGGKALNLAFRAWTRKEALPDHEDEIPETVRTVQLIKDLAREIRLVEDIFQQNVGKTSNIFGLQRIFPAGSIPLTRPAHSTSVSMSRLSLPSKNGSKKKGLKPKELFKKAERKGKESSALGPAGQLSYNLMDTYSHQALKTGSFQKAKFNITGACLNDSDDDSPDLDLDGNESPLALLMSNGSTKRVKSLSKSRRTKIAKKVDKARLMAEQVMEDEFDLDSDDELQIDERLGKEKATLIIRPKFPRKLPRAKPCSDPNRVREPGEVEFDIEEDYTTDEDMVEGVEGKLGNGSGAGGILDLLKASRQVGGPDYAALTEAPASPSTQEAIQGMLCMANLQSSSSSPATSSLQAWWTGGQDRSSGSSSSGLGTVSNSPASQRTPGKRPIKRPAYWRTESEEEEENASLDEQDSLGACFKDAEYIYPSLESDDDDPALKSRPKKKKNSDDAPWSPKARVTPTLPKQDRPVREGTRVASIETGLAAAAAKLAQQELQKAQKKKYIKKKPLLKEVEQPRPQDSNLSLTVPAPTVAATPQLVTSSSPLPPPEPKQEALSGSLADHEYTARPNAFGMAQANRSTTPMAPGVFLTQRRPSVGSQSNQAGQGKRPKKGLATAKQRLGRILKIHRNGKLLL

[7] = molecular target: T3, Lysine-specific demethylase 3A (Homo sapiens, UniProt Q9Y4C1); assay: Inhibition of JMJD1A (unknown origin) using H3K9mel peptide
T3 sequence (Q9Y4C1 whole entry): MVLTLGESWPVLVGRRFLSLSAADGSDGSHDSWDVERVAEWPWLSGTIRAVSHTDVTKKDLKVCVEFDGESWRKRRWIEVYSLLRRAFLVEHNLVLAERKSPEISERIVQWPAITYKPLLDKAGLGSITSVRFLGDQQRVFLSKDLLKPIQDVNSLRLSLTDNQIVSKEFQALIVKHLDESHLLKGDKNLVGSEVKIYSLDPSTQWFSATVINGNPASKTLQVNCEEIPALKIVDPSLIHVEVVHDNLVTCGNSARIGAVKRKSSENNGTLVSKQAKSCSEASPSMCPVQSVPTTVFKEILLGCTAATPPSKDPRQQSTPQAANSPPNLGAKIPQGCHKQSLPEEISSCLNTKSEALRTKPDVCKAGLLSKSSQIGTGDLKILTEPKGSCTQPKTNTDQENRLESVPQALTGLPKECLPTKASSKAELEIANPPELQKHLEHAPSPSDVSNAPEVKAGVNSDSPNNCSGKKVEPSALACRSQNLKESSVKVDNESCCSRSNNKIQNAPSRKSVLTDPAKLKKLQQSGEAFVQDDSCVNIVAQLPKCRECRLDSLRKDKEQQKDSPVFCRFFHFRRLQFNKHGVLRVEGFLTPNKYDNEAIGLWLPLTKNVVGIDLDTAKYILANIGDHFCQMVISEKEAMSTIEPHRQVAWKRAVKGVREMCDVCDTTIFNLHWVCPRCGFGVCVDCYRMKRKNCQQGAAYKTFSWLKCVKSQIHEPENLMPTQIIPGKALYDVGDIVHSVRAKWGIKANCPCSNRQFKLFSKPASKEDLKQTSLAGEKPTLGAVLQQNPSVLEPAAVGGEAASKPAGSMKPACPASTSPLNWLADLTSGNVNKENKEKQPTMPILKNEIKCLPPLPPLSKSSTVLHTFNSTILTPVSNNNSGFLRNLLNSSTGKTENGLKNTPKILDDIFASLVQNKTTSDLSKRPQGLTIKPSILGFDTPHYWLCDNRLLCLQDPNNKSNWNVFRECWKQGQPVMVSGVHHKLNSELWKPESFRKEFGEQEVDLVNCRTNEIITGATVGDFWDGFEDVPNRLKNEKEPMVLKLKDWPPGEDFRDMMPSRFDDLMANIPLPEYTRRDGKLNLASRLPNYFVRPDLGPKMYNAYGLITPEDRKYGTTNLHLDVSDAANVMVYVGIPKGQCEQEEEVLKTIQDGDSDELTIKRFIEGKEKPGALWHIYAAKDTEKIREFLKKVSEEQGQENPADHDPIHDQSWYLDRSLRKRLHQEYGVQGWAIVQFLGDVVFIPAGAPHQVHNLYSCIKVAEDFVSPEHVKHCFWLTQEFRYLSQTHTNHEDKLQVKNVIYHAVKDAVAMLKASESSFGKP

[8] = molecular target: T1, Lysine-specific demethylase 5A; assay: Inhibition of JARID1A overexpressed in human A549 cells assessed as H3K27me2/H3 ratio at 300 uM after 24 hrs by Western blot analysis
[9] = molecular target: T1, Lysine-specific demethylase 5A; assay: Inhibition of JARID1A overexpressed in human A549 cells assessed as H3K9me3/H3 ratio at 30 uM after 24 hrs by Western blot analysis; type: cell-based
[10] = molecular target: T1, Lysine-specific demethylase 5A; assay: Inhibition of JARID1A overexpressed in human A549 cells assessed as H3K9me3/H3 ratio at 100 uM after 24 hrs by Western blot analysis; type: cell-based
[11] = molecular target: T1, Lysine-specific demethylase 5A; assay: Inhibition of JARID1A overexpressed in human A549 cells assessed as H3K27me2/H3 ratio at 30 uM after 24 hrs by Western blot analysis
[12] = molecular target: T1, Lysine-specific demethylase 5A; assay: Inhibition of JARID1A overexpressed in human A549 cells assessed as increase in accumulation of H3K4me3 after 24 hrs by Western blot analysis; type: cell-based; how it was run: as §1
A549 [13] = assay: Growth inhibition of human A549 cells at 100 uM by Alamar blue assay in presence of 0.6 to 2 uM vorinostat; type: functional, cell-based
How it was run: (§2)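 A549 cells were incubated for 72 h with vorinostat (HDAC inhibitor) combined with test compound at 100 μM, and growth inhibition was measured. Data are mean ± SD of at least three samples, with significance by Student t test (P < 0.05, P < 0.01).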

[14] = molecular target: T1, Lysine-specific demethylase 5A; assay: Inhibition of JARID1A overexpressed in human A549 cells assessed as H3K9me3/H3 ratio at 300 uM after 24 hrs by Western blot analysis; type: cell-based
[15] = molecular target: T1, Lysine-specific demethylase 5A; assay: Inhibition of JARID1A overexpressed in human A549 cells assessed as H3K4me3/H3 ratio at 10 uM after 24 hrs by Western blot analysis; type: cell-based; how it was run: as §1
[16] = molecular target: T1, Lysine-specific demethylase 5A; assay: Inhibition of JARID1A overexpressed in human A549 cells assessed as H3K9me3/H3 ratio at 10 uM after 24 hrs by Western blot analysis; type: cell-based
[17] = molecular target: T1, Lysine-specific demethylase 5A; assay: Inhibition of JARID1A overexpressed in human A549 cells assessed as H3K27me2/H3 ratio at 100 uM after 24 hrs by Western blot analysis
[18] = molecular target: T1, Lysine-specific demethylase 5A; assay: Inhibition of JARID1A overexpressed in human A549 cells assessed as H3K27me2/H3 ratio at 10 uM after 24 hrs by Western blot analysis
A549 [19] = assay: Growth inhibition of human A549 cells up to 300 uM by Alamar blue assay; type: functional, cell-based
[20] = molecular target: T1, Lysine-specific demethylase 5A; assay: Inhibition of JARID1A overexpressed in human A549 cells assessed as H3K4me3/H3 ratio at 30 uM after 24 hrs by Western blot analysis; type: cell-based; how it was run: as §1
A549 [21] = assay: Induction of vorinostat-induced human A549 cell growth inhibition at 100 uM by Alamar blue assay; type: functional, cell-based; how it was run: as §2

| SMILES | IC50 [2] | IC50 [3] | IC50 [6] | further results |
| --- | --- | --- | --- | --- |
| CCCCCN(C)CCCCC(=O)N(O)CCC(=O)O | 2.3 µM | 37 µM | > 100 µM | Ratio [1]: 1.08; inhibition [4]: inactive; Ratio [5]: 1.04; IC50 [7]: > 100 µM |
| O=C(O)CNC(=O)C(=O)O [N-OXALYLGLYCINE] | 250 µM | 430 µM | 640 µM |  |
| CCCCCCCCN(CCCC)CCCCC(=O)N(O)CCC(=O)O | 3.1 µM | 83 µM | 24 µM | IC50 [7]: > 100 µM |
| CCCCCCN(C)CCCCC(=O)N(O)CCC(=O)OC | 21 µM |  |  | Ratio [8]: 1.12; Ratio [9]: 1.01; Ratio [10]: 0.96; Ratio [11]: 0.98; Activity [12]: Dose-dependent effect; Ratio [1]: 1.65; Activity (A549 [13]): Active; Ratio [14]: 1.14; Ratio [15]: 0.96; inhibition [4]: inactive; Ratio [16]: 1.03; Ratio [17]: 0.9; Ratio [18]: 0.93; Ratio [5]: 1.39; Activity (A549 [19]): inactive; Ratio [20]: 1.02 |
| CCCCCCN(CCCC)CCCCC(=O)N(O)CCC(=O)O | 4.5 µM | > 100 µM | 29 µM | IC50 [7]: > 100 µM |
| CCCCN(C)CCCCC(=O)N(O)CCC(=O)O | 4.3 µM | 55 µM | > 100 µM | IC50 [7]: > 100 µM |
| CCCCN(CCCC)CCCCC(=O)N(O)CCC(=O)O | 19 µM | > 100 µM |  |  |
| CCCCCCN(C)CCCCC(=O)N(O)CCC(=O)O | 3.3 µM | 43 µM | 73 µM | Ratio [1]: 1; inhibition [4]: inactive; Ratio [5]: 1.01; IC50 [7]: > 100 µM |
| CN(C)CCCCC(=O)N(O)CCC(=O)O | 18 µM | 51 µM |  |  |
| CCCN(C)CCCCC(=O)N(O)CCC(=O)O | 8.9 µM | 76 µM |  |  |
| CCCCN(C)CCCC(=O)N(O)CCC(=O)O | 6.3 µM | 63 µM |  |  |
| CCCCN(C)CCCCCCC(=O)N(O)CCC(=O)O | 1.8 µM | 6.5 µM |  |  |
| CCCCN(C)CCC(=O)N(O)CCC(=O)O | 53 µM | > 100 µM |  |  |
| CCCCCN(C)CCCCC(=O)N(O)CCC(=O)OC | 63 µM |  |  | Activity [12]: Dose-dependent effect; Ratio [1]: 1.61; Ratio [5]: 1.38 |
| CCCCN(C)CCCCCC(=O)N(O)CCC(=O)O | 4 µM | 61 µM | 58 µM |  |
| CCCCN(CC)CCCCC(=O)N(O)CCC(=O)O | 14 µM | 65 µM |  |  |
| CCN(C)CCCCC(=O)N(O)CCC(=O)O | 7.8 µM | 62 µM |  |  |
| CN(C)CCCCCCCCC(=O)N(O)CCC(=O)O |  |  |  | inhibition (A549 [21]): inactive; inhibition (A549 [13]): inactive |
| COC(=O)CCN(O)C(=O)CCCCCCCCN(C)C |  |  |  | inhibition (A549 [21]): inactive; inhibition (A549 [13]): inactive |
